Test results published in ChEMBL document CHEMBL1154183, “Structure-based optimization of potent and selective inhibitors of the tyrosine kinase erythropoietin producing human hepatocellular carcinoma receptor B4 (EphB4)” (J Med Chem, 2009).

Key:
[1] = biological target: Ephrin type-B receptor 3 (Homo sapiens, UniProt P54753); test: Inhibition of EphB3 by [gamma33-P]ATP based assay
Method in brief: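 Radiometric [γ-33P]ATP kinase assay against Eph kinases, following a protocol similar to the Mg-acetate/MgATP filter-binding method.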

[2] = biological target: T1, Ephrin type-B receptor 4 (Homo sapiens, UniProt P54760); test: Inhibition of EphB4 by [gamma33-P]ATP based assay
T1 sequence (P54760 whole entry): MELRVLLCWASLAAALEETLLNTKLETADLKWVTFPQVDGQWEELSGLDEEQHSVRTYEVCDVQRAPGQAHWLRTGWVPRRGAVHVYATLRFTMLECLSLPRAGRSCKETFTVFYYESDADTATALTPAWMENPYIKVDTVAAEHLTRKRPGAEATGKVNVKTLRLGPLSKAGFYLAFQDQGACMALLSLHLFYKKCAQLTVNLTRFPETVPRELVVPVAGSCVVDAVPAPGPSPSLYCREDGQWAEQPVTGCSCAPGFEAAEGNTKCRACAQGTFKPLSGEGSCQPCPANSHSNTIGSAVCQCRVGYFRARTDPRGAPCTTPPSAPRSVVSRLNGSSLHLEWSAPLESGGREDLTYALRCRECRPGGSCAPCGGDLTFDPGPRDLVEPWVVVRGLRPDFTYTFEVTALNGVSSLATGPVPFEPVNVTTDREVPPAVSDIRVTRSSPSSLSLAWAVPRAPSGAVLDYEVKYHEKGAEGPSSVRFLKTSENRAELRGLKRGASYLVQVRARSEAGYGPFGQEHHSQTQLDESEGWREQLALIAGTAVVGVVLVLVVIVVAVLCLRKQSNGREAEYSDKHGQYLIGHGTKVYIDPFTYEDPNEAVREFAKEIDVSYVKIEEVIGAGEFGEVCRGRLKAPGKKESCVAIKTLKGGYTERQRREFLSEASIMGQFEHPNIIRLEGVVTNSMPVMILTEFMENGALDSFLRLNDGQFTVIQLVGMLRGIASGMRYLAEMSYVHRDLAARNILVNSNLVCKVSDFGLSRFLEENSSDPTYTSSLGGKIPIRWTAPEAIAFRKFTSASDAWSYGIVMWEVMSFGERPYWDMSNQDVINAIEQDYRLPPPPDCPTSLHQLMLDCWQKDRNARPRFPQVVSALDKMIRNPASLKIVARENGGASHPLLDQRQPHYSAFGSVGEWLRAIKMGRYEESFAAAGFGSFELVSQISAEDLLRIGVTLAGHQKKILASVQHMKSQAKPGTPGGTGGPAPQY

[3] = biological target: Mitogen-activated protein kinase 9 (Homo sapiens) (UniProt P45984); test: Inhibition of JNK2 assessed as remaining enzyme activity at 1 uM relative to DMSO
Method in brief: (§1)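 Dundee kinase panel, radiometric: [γ-33P]ATP (800 cpm/pmol) at 5, 20 or 50 μM, at or below each kinase's ATP Km; 10 mM magnesium acetate; robotic, room temperature, 30 min. Reactions started with MgATP, stopped with orthophosphoric acid, spotted onto P81 filters. Inhibitor tested at a single concentration; mean % activity of duplicates relative to DMSO control.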

[4] = biological target: Ribosomal protein S6 kinase alpha-1 (Homo sapiens) (UniProt Q15418); test: Inhibition of RSK1 assessed as remaining enzyme activity at 1 uM relative to DMSO
[5] = biological target: Serine/threonine-protein kinase 32B (Homo sapiens) (UniProt Q9NY57); test: Binding affinity to YANK2 assessed as percentage of kinase remaining bound to the bead at 1 uM by T7 phage display based binding assay
Method in brief: (§2)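 Competition binding assay run by a contract lab. Each kinase was expressed as a fusion to T7 phage, full-length for small kinases and catalytic domain for large ones. Phage were mixed with an immobilized known kinase inhibitor on streptavidin magnetic beads and with test compound at a single 1 μM. Kinase/phage still bound to the beads was quantified by qPCR and expressed as % of DMSO control.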

[6] = biological target: Protein kinase C zeta type (Homo sapiens) (UniProt Q05513); test: Inhibition of PKCzeta assessed as remaining enzyme activity at 1 uM relative to DMSO
[7] = biological target: Tyrosine-protein kinase SYK (Homo sapiens) (UniProt P43405); test: Inhibition of SYK assessed as remaining enzyme activity at 1 uM relative to DMSO
[8] = biological target: Serine/threonine-protein kinase TBK1 (Homo sapiens) (UniProt Q9UHD2); test: Inhibition of TBK1 assessed as remaining enzyme activity at 1 uM relative to DMSO
[9] = biological target: Serine/threonine-protein kinase PAK 5 (Homo sapiens) (UniProt Q9P286); test: Inhibition of PAK5 assessed as remaining enzyme activity at 1 uM relative to DMSO
Method in brief: (§3)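 Radiometric kinase assay run robotically at room temperature for 30 min. Contained 10 mM magnesium acetate and [γ-33P]ATP (800 cpm/pmol) at 5, 20 or 50 μM, chosen per kinase to be at or below its ATP Km. Reactions were started with MgATP, stopped with orthophosphoric acid and spotted onto P81 filters. Result is mean % activity of duplicates at one inhibitor concentration versus DMSO control.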

[10] = biological target: Serine/threonine-protein kinase PAK 6 (Homo sapiens) (UniProt Q9NQU5); test: Inhibition of PAK6 assessed as remaining enzyme activity at 1 uM relative to DMSO; method in brief: as §3
[11] = biological target: Ephrin type-A receptor 1 (Homo sapiens, UniProt P21709); test: Inhibition of EphA1 by [gamma33-P]ATP based assay
[12] = biological target: T1, Ephrin type-B receptor 4; test: Inhibition of EphB4 assessed as blockade of synthetic substrate phosphorylation by FRET assay
[13] = biological target: RAF proto-oncogene serine/threonine-protein kinase (Homo sapiens) (UniProt P04049); test: Binding affinity to RAF1 assessed as percentage of kinase remaining bound to the bead at 1 uM by T7 phage display based binding assay; method in brief: as §2
[14] = biological target: Receptor tyrosine-protein kinase erbB-3 (Homo sapiens) (UniProt P21860); test: Binding affinity to ERBB3 assessed as percentage of kinase remaining bound to the bead at 1 uM by T7 phage display based binding assay; method in brief: as §2
[15] = biological target: Mitogen-activated protein kinase 14 (Homo sapiens) (UniProt Q16539); test: Inhibition of p38alpha assessed as remaining enzyme activity at 3 uM relative to DMSO
[16] = biological target: Ephrin type-A receptor 2 (Homo sapiens) (UniProt P29317); test: Inhibition of EPHA2 assessed as remaining enzyme activity at 3 uM relative to DMSO; method in brief: as §1
[17] = biological target: Misshapen-like kinase 1 (Homo sapiens) (UniProt Q8N4C8); test: Inhibition of MINK1 assessed as remaining enzyme activity at 3 uM relative to DMSO; method in brief: as §3
[18] = biological target: Rho-associated protein kinase 2 (Homo sapiens) (UniProt O75116); test: Inhibition of ROCK2 assessed as remaining enzyme activity at 3 uM relative to DMSO
[19] = biological target: Serine/threonine-protein kinase STK11 (Homo sapiens) (UniProt Q15831); test: Inhibition of LKB1 assessed as remaining enzyme activity at 3 uM relative to DMSO; method in brief: as §3
[20] = biological target: RAC-alpha serine/threonine-protein kinase (Homo sapiens) (UniProt P31749); test: Inhibition of PKBalpha assessed as remaining enzyme activity at 3 uM relative to DMSO; method in brief: as §3

Misshapen-like kinase 1 (Homo sapiens), sequence (Q8N4C8 whole entry, looked up): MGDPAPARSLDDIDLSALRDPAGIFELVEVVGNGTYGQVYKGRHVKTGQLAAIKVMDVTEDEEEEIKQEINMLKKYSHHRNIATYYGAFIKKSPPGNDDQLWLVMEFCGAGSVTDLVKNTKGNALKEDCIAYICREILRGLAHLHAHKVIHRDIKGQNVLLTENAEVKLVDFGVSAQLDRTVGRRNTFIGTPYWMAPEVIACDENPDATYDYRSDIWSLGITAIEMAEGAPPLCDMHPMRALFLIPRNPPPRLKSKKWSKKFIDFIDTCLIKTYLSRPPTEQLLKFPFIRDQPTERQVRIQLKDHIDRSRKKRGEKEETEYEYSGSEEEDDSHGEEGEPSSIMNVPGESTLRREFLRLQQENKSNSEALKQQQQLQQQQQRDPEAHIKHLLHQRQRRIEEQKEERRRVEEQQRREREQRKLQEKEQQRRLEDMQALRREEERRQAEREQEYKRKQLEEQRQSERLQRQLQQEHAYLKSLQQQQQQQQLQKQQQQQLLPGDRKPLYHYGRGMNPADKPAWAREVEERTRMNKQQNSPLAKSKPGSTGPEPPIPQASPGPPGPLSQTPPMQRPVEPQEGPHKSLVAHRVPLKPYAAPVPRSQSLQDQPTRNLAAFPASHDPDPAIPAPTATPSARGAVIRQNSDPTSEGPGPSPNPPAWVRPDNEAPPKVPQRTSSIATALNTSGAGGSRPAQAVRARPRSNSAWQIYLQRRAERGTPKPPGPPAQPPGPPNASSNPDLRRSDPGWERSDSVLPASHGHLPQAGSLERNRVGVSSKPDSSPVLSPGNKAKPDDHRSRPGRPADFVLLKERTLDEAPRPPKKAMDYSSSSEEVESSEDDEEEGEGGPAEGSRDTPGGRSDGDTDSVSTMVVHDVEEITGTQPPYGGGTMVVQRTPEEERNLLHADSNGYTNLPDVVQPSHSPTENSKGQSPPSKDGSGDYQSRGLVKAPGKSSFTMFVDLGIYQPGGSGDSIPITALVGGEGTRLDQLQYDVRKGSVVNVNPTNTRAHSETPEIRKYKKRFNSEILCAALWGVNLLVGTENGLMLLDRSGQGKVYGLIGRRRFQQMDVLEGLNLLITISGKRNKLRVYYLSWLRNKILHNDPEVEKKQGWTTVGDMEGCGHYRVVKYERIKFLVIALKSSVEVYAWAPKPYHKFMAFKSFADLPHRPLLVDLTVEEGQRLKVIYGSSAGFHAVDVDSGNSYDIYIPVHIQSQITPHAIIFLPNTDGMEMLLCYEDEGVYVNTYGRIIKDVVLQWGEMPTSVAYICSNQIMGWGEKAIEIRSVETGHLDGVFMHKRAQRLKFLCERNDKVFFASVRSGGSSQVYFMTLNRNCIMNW
Mitogen-activated protein kinase 9 (Homo sapiens), sequence (P45984 whole entry, looked up): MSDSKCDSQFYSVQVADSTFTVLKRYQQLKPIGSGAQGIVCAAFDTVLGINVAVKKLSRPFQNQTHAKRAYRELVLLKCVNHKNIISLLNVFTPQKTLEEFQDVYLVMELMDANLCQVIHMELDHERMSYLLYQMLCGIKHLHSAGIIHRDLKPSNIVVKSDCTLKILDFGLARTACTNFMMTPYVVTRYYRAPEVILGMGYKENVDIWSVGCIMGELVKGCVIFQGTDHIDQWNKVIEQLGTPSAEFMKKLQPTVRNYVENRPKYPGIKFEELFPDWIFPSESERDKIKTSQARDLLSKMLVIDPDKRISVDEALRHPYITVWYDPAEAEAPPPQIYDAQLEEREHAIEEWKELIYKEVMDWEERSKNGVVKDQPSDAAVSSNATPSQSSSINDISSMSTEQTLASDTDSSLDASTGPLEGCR
Receptor tyrosine-protein kinase erbB-3 (Homo sapiens), sequence (P21860 whole entry): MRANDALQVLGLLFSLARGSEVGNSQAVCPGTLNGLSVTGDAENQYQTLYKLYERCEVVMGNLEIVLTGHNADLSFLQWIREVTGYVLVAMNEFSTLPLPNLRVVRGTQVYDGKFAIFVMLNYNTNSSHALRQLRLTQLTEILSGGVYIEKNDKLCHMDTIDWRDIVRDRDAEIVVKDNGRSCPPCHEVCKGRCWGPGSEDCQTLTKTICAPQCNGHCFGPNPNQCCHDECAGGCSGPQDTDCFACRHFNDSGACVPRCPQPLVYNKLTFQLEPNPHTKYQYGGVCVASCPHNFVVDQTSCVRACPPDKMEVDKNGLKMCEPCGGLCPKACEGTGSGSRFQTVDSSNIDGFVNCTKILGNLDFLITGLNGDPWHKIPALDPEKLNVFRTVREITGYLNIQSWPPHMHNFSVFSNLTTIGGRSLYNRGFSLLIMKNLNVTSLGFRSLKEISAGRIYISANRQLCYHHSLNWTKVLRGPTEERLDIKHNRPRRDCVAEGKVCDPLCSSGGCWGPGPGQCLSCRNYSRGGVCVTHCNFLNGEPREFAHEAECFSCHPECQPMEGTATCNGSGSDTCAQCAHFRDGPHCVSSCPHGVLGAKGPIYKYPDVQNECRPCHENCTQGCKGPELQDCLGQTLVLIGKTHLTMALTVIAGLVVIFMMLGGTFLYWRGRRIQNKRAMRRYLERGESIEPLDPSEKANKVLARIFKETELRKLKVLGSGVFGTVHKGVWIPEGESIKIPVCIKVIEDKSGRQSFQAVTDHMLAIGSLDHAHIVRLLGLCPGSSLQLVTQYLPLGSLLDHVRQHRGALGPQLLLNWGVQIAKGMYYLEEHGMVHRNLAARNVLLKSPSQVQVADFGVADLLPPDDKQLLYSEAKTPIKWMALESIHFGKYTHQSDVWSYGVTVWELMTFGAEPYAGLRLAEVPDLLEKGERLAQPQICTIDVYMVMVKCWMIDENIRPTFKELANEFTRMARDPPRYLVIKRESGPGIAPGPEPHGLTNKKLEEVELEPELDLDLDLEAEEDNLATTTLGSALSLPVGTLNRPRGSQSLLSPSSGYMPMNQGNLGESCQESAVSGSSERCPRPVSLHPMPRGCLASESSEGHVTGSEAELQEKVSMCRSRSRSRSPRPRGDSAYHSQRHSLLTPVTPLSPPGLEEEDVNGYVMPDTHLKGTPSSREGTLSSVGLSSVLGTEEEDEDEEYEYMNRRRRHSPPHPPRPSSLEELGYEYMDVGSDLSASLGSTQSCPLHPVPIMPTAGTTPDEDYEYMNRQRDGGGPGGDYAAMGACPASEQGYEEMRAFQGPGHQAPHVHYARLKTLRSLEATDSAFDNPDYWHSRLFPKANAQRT
Serine/threonine-protein kinase 32B (Homo sapiens), sequence (Q9NY57 whole entry, the tested form may be a part): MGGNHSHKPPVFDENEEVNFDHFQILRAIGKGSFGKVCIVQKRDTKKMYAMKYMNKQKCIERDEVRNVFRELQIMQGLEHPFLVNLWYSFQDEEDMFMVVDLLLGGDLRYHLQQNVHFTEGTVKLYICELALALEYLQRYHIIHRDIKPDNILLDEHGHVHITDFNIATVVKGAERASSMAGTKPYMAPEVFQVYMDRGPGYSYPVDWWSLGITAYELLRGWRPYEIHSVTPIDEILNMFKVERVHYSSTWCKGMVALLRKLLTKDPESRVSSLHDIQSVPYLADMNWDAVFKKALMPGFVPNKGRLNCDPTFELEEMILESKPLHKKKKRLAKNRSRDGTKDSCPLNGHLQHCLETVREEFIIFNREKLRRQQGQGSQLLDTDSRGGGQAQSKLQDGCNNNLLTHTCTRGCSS
Mitogen-activated protein kinase 14 (Homo sapiens), sequence (Q16539 whole entry): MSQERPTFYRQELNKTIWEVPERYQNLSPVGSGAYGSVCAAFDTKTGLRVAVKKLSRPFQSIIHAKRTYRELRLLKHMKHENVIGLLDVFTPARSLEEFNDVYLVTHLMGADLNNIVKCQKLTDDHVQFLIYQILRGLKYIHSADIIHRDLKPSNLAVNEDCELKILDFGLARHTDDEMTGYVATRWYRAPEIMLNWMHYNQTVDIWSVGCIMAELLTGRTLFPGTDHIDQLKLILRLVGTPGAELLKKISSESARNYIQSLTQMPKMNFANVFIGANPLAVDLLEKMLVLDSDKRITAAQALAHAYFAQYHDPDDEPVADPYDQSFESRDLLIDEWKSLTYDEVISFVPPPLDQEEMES
Ephrin type-A receptor 2 (Homo sapiens), sequence (P29317 whole entry): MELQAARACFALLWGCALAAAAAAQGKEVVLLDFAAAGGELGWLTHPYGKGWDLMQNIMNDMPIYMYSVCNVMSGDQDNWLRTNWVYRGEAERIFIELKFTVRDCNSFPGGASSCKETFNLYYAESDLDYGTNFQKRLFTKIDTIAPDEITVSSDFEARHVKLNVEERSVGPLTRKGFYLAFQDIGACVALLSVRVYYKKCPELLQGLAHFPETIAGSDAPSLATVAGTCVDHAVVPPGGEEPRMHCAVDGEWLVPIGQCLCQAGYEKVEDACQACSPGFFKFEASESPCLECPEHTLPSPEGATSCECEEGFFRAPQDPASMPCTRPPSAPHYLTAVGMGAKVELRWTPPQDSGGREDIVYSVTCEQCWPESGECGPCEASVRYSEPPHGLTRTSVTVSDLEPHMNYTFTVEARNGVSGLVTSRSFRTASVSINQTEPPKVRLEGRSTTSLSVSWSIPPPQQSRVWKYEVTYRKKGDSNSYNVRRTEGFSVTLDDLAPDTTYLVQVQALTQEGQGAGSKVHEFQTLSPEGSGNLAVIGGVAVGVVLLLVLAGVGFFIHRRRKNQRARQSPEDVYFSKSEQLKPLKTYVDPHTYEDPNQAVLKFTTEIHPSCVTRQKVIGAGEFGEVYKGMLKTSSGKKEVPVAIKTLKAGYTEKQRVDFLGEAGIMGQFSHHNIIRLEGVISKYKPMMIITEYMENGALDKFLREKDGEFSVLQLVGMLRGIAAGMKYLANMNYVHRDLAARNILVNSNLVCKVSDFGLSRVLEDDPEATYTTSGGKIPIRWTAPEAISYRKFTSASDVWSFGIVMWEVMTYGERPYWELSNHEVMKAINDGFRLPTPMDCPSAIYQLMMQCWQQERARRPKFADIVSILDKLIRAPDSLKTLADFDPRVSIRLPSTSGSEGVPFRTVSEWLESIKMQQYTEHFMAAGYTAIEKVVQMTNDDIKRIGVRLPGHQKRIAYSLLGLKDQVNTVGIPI

Row | IC50 [1] [µM] | IC50 [2] [µM] | Activity [3] [%] | Activity [4] [%] | Activity [5] [%] | Activity [6] [%] | Activity [7] [%] | Activity [8] [%] | Activity [9] [%] | Activity [10] [%] | IC50 [11] [µM] | IC50 [12] [µM] | Activity [13] [%] | Activity [14] [%] | Activity [15] [%] | Activity [16] [%] | Activity [17] [%] | Activity [18] [%] | Activity [19] [%] | Activity [20] [%] | Structure (SMILES)
1 | 0.015 | 0.0016 | 94 | 88 | 89 | 95 | 94 | 89 | 94 | 92 | 0.0029 | 0.005 | 14 | 78 |  |  |  |  |  |  | COc1ccccc1-n1c(-c2cc(O)ccc2C)cn2c3c(=O)[nH]c(=O)n(C)c3nc12
2 |  | 0.047 |  |  |  |  |  |  |  |  |  | 0.18 |  |  | 87 | 10 | 101 | 94 | 89 | 97 | COc1ccccc1-n1c(-c2ccccc2C)cn2c3c(=O)[nH]c(=O)n(C)c3nc12
